Results as given in ChEMBL document CHEMBL1124858, “Methylsulfamic acid esters. A new chemical class of oral antiarthritic agents” (1990).
“And” between values parts separate entries of the source, which are not always exact repeats. Identical values can stand only once. The source made the active and inactive calls. The calls are words filed in the database; no cut-off is given here.

What was measured:
Rattus norvegicus [1] = organism: Rattus norvegicus; assay: Weight change of rat was determined; Not significant; assay type: functional, organism-based
Method in brief: (§1)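 In adjuvant arthritic rats dosed orally from day 18 through day 50 post adjuvant injection, weight change was compared with vehicle control by Dunnett's t test.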

Rattus norvegicus [2] = assay: Evaluated for the adjuvant-induced arthritis edema of uninjected paw on 11-day after 10 mg/kg dose of peroral administration of the compound; settings: route oral
Rattus norvegicus [3] = assay: Evaluated for the adjuvant-induced arthritis edema of uninjected paw on 32-day after 10 mg/kg dose of peroral administration of the compound; settings: route oral
Rattus norvegicus [4] = organism: Rattus norvegicus; assay: 32-day X-ray(0= normal to 10= maximum joint destruction) was determined.; assay type: functional
Method in brief: (§2)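 Adjuvant-induced arthritic rats were dosed orally once daily from day 18 through day 50 after adjuvant injection, on a therapeutic regimen. The uninjected joint was X-rayed and scored blind at 32 days on an arbitrary scale from 0 (normal) to 10 (maximum joint destruction). Values are mean ± SD, compared with vehicle control by Dunnett's t test (p < 0.05).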

Mus musculus [5] = assay: Evaluated for the delayed type hypersensitivity (DTH) response to methylated BSA (mBSA) in sensitive mice after peroral administration of 50 mg/kg; assay type: functional; settings: route oral
Method in brief: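 Mice were sensitized to mBSA on day 0, dosed orally on days 4, 5, 6 and 7, and challenged with mBSA in the left hind paw on day 7. Paw weight was measured 24 h after challenge, with 10 mice per group. Negative controls received Freund's complete adjuvant without mBSA.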

Rattus norvegicus [6] = assay: Evaluated for the adjuvant-induced arthritis edema of uninjected paw on 32-day after 100 mg/kg dose of peroral administration of the compound; settings: route oral
Rattus norvegicus [7] = assay: Evaluated for the adjuvant-induced arthritis edema of uninjected paw on 11-day after 100 mg/kg dose of peroral administration of the compound; settings: route oral
Rattus norvegicus [8] = organism: Rattus norvegicus; assay: X-rays scored on an arbitrary (0=normal to 10=max. joint destruction) scale in a blinded manner was determined; 32-day X-ray; assay type: functional; method in brief: as §2
Rattus norvegicus [9] = assay: Evaluated for the adjuvant-induced arthritis edema of uninjected paw on 32-day after 1 mg/kg dose of peroral administration of the compound; settings: route oral
Rattus norvegicus [10] = assay: Evaluated for the adjuvant-induced arthritis edema of uninjected paw on 11-day after 3.16 mg/kg dose of peroral administration of the compound; settings: route oral
Mus musculus [11] = assay: Evaluated for the Delayed type hypersensitivity (DTH) response to methylated BSA (mBSA) in sensitive mice at a dose of 31.6.00 mg/kg after peroral administration; assay type: functional
Method in brief: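 Delayed-type hypersensitivity in mice: sensitized to mBSA on day 0, dosed orally on days 4, 5, 6 and 7, then challenged with mBSA in the left hind paw on day 7. Paw weight was measured 24 h after challenge. n = 10 per group. Result is % change from sensitized positive control, by Dunnett's t test. Negative control received Freund's complete adjuvant without mBSA.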

Rattus norvegicus [12] = assay: Evaluated for the carrageenan-induced pleural volume in rats at a dose of 100 mg/kg after peroral administration.; assay type: functional; settings: route oral
Method in brief: (§3)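 Carrageenan-induced pleurisy in rats, Evans blue pleural effusion assay. Twenty oral doses, one per day, were given before carrageenan challenge. Pleural volume is mL ± SD, n = 6 per group, with % change from control and Dunnett's t test (p < 0.05).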

Rattus norvegicus [13] = assay: Evaluated for the […] on 32-day after 10 mg/kg dose of peroral administration of the compound; assay type: functional; settings: route oral
Method in brief: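 Adjuvant-induced arthritic rat model with oral dosing from day 18 through day 50 post adjuvant. Edema was the volume change of the uninjected hind paw. The 11-day Δ is day 29 volume minus day 18 volume; the 32-day Δ is day 50 minus day 18. Values are mL ± SD against a vehicle control, by Dunnett's t test (p < 0.05).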

Rattus norvegicus [14] = assay: Evaluated for the adjuvant-induced arthritis edema of uninjected paw on 32-day after 3.16 mg/kg dose of peroral administration of the compound; settings: route oral
Rattus norvegicus [15] = assay: Evaluated for the carrageenan-induced pleural volume in rats at a dose of 4 mg/kg after peroral administration.; assay type: functional; settings: route oral; method in brief: as §3
Rattus norvegicus [16] = assay: Evaluated for the adjuvant-induced arthritis edema of uninjected paw on 11-day after 1 mg/kg dose of peroral administration of the compound; settings: route oral
Rattus norvegicus [17] = assay: Evaluated for the adjuvant-induced arthritis edema of uninjected paw on 32-day after 31.6 mg/kg dose of peroral administration of the compound; settings: route oral
Rattus norvegicus [18] = assay: Evaluated for the adjuvant-induced arthritis edema of uninjected paw on 11-day after 31.6 mg/kg dose of peroral administration of the compound; settings: route oral
Rattus norvegicus [19] = organism: Rattus norvegicus; assay: Weight change of rat was determined; + = significant increase in weight change from control; assay type: functional, organism-based; method in brief: as §1
Rattus norvegicus [20] = assay: Evaluated for the carrageenan-induced pleural volume in rats at a dose of 3.16 mg/kg after peroral administration.; assay type: functional; settings: route oral; method in brief: as §3

CNS(=O)(=O)OC[C@@H](COc1ccccc1OC)OS(=O)(=O)NC
Weight change (Rattus norvegicus [1]): inactive | Edema (Rattus norvegicus [2]): <-0.33 mL | Edema (Rattus norvegicus [3]): <-0.46 mL | Score (Rattus norvegicus [4]): <4.96 and 6.64

O=P1(N(CCCl)CCCl)NCCCO1 (stereo unspecified) [CYCLOPHOSPHAMIDE ANHYDROUS]
Paw weight (Mus musculus [5]): 153 mg

COc1ccccc1OCC(O)CO (stereo unspecified) [GUAIFENESIN]
Edema (Rattus norvegicus [6]): -0.4 mL | Weight change (Rattus norvegicus [1]): inactive | Edema (Rattus norvegicus [7]): 0.07 mL | Score (Rattus norvegicus [8]): 8.83

CNS(=O)(=O)OCC(COc1ccccc1OC)OS(=O)(=O)NC (stereo unspecified)
Edema (Rattus norvegicus [9]): <-0.23 mL | Edema (Rattus norvegicus [10]): <-0.14 mL | Paw weight (Mus musculus [11]): 179 mg | Pleural volume (Rattus norvegicus [12]): 4.92 mL | Weight change (Rattus norvegicus [1]): inactive | Edema (Rattus norvegicus [2]): <-0.39 mL | Edema (Rattus norvegicus [13]): -0.41 mL and <-0.42 mL and <-0.61 mL | Score (Rattus norvegicus [4]): <5.82 and <5.77 and <6.9 and 7.8 | Edema (Rattus norvegicus [14]): <-0.38 mL | Pleural volume (Rattus norvegicus [15]): 5.2 mL | Edema (Rattus norvegicus [16]): 0.1 mL

CNS(=O)(=O)OC[C@H](COc1ccccc1OC)OS(=O)(=O)NC
Edema (Rattus norvegicus [17]): -0.03 mL | Score (Rattus norvegicus [4]): 7.86 | Edema (Rattus norvegicus [18]): 0.16 mL

COc1ccc2c(c1)c(CC(=O)O)c(C)n2C(=O)c1ccc(Cl)cc1 [INDOMETHACIN]
Weight change (Rattus norvegicus [19]): Active | Score (Rattus norvegicus [4]): 3.54 and <4.07 and <3.8 and <4.04 | Pleural volume (Rattus norvegicus [20]): 3.5 mL
